Bioassay records from PubChem BioAssay.
STAT3 inh: reduces IL-6 driven STAT3 reporter signal; U3A cells, IL-6 STAT3-luciferase reporter, luminescence; host cell line lacks STAT1; inhibition, % at 5.5 µM; 0.89% of 190,000 active;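 active means inhibition above the mean inhibition across all screened compounds plus 3 SD, cut at about 44% in these data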;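 further: 0% = DMSO only wells and 100% = 100 µM nifuroxazide control wells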
STAT1 act: increases IFN-gamma driven STAT1 reporter signal; NIH 3T3 STAT1-luciferase reporter, luminescence; 100% = IFN-gamma alone, no compound; 2.6% of 200,000 active; activation (% of control), % at 5.5 µM;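 active means activation above the screen-wide mean activation plus 3 SD, cut at about 130% in these data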;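 further: raw ratio to IFN-gamma control signal so 100% means no change and 0% no light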
STAT3 act: STAT3 signaling activation; U3A cells, IL-6 STAT3-luciferase reporter, luminescence; 100% = signal with IL-6 EC80 alone; activation (% of control), % at 5.6 µM; 0.91% of 190,000 active; AID 871;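 active means activation above the screen-wide mean of compound activation plus 3 SD, cut at about 130% in these data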;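 further: 0% = background luminescence of wells with medium and substrate only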
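Material: STAT1-lacking human U3A cells, STAT3 luciferase reporter | Benchmarks: IL-6-only wells as 100% reference | Probe or stimulus: IL-6 (33 ng/mL) | Timing: Compound 1 h, then IL-6 6 h at 37 °C | Detection: Luminescence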
NF-kB neuron act: compounds increasing NF-kB expression in human neuronal cells. NF-kB reporter expression; active compounds read high. fold change at 12.5 µM. 1.6% of 190,000 active. AID 1239; in the data active means fold change above about 3.3
STAT1 inh: STAT1 signaling inhibition. AID 920. NIH 3T3 STAT1-luciferase reporter, IFN-gamma, luminescence. inhibition, % at 5.5 µM. 0.35% of 200,000 active;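 active means inhibition above a set limit, the mean inhibition across all tested compounds plus 3 SD, cut at about 34% in these data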;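 further: 0% = IFN-gamma with DMSO and 100% = IFN-gamma with 300 µM nifuroxazide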
APP 5'UTR act: activates APP 5'UTR luciferase reporter | activation, % at 2 µM | SH-SY5Y APP 5'UTR luciferase reporter, luminescence; zero percent = DMSO vehicle wells | 1% of 190,000 active;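 active means activation above a set limit, based on mean plus 3 SD of controls, cut at about 140% in these data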
STAT1 act conf: STAT1 activation, confirmation assay. shares compounds with STAT1 act. NIH 3T3 STAT1-luciferase reporter, IFN-gamma potentiation, luminescence; 100% = IFN-gamma EC80 alone, no compound. activation (% of control), % at 5.7 µM. 97% of 1,200 active;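 active means activation above a set limit carried over from the earlier primary STAT1 screen, cut at about 140% in these data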;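 further: simple ratio to median IFN-gamma plus DMSO wells so 0% means no light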
NFkB act STAT1ct: counter-screen for STAT1 activators: NF-kappaB activation | shares compounds with STAT1 act | HEK293T NF-kB luciferase reporter, TNF-alpha stimulated, luminescence; 100% = TNF-alpha with vehicle only | activation (% of control), % at 5.7 µM | 43% of 1,200 active;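 active means activation above the mean of solvent-only control wells plus 3 SD, set per campaign, cut at about 130% in these data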;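 further: TNF-alpha given at a submaximal dose yielding about 80% of full reporter signal; values are well signal over median control so 100% means no change and 0% no light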
STAT3 act 2: counter-screen for STAT1 activators: human STAT3 activation. shares compounds with STAT1 act. U3A cells STAT3-luciferase reporter, IL-6, luminescence; cells lack STAT1; 100 = IL-6 alone, no compound effect. activation (% of control), % at 5.7 µM. 46% of 1,200 active;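 active means activation above the solvent-only control well mean plus 3 SD, set per plate batch, cut at about 110% in these data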;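 further: 0% = no luminescence and 100% = median IL-6 plus DMSO wells; higher means more STAT3 reporter activation so hits are non-selective activators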
An asterisk follows results filed as active; / = no result given. Most compounds without a hit are left out; they make up all but 5.1% or so of the library.

SMILES	STAT3 inh	STAT1 act	STAT3 act	NF-kB neuron act	STAT1 inh	APP 5'UTR act	STAT1 act conf	NFkB act STAT1ct	STAT3 act 2
Cn1cccc1/C=C1\CCC/C(=C\c2cccn2C)C1=O	13	152*	93	6*	-56	143*	228*	155*	108
COC(=O)c1ccccc1NC(=O)CSc1nc(C)cc(C)n1	9	99	97	0.89	1	0	/	/	/
CC(=O)c1cccc(N/C=C\C(=O)c2ccc(C)cc2)c1	26	180*	81	6.7*	-90	155*	211*	111	96
C=C(C)CN(CC)C(=O)CCc1nnc(CCCc2ccccc2)o1	-11	154*	114	2.4	-61	85	172*	133	123*
Cc1cc(C)c(C)c(S(=O)(=O)N2CCN(Cc3nc4ccccc4[nH]3)CC2)c1C	-22	91	120	0.97	10	2	/	/	/
c1ccc(CNc2ccc3ccccc3n2)nc1	28	153*	81	4.7*	-56	162*	200*	107	92
O=C1CCCN1CCCNS(=O)(=O)c1cccc(F)c1	0	97	102	1	3	-2	/	/	/
O=C(NC(=S)Nc1ccc(F)cc1)c1ccc2c(c1)OCCO2	24	152*	84	2.1	-59	213*	211*	130	101
O=C(O)CC/C(=N/NC(=O)c1cccs1)c1ccccc1	20	157*	86	2.3	-64	92	134*	112	102
COc1ccc(-c2csc(Nc3ccccc3)n2)cc1	1	180*	99	5.4*	-85	195*	232*	152*	110
Cc1ccc(/C=C/C(=O)N2CCc3ccccc32)o1	13	180*	91	8.2*	-92	168*	224*	138*	109
CC(=O)c1cccc(NC(=S)NC(=O)c2ccccc2C)c1	8	114	95	1.9	-16	41	/	/	/
COc1cc(NC(=O)c2csc3c2CCCC3)ncn1	18	171*	86	3.3*	-77	62	193*	128	102
N#C/C(=N\Nc1ccc(Cl)cc1)C(=N)N1CCCCCC1	33	158*	75	1.3	-63	236*	305*	135*	116*
CC(=O)c1c(C)[nH]c(C(=O)OCC(=O)NCCc2ccc(F)cc2)c1C	7	93	98	0.97	8	13	/	/	/
CN(C)CCC1CCN(c2cc(C#N)c(C#N)cc2[N+](=O)[O-])CC1	16	98	89	1	1	4	/	/	/
CCc1c(C)[nH]c2nc3ccccc3n2c1=O	-3	104	108	1	-4	-25	/	/	/
O=C(Nc1ccn(Cc2ccccc2)n1)c1ccc2c(c1)OCO2	1	123	108	1.8	-25	43	/	/	/
C=CCn1c(SCC(=O)Nc2ccc(-c3nc4ccc(C)cc4s3)cc2)nnc1-c1ccccc1	25	156*	78	1.1	-61	146*	198*	110	94
O=C(NCCCCc1ccccc1)c1ccccc1	14	110	92	1.4	-8	-21	/	/	/
CCOCCCNC(=S)NCCCNc1nc2c(C)c(C)ccc2cc1C#N	27	77	81	0.74	24	-6	/	/	/
Cc1cc(C(=O)COC(=O)C2COc3ccccc3O2)c(C)n1CC1CCCO1 (stereo not drawn)	6	99	100	1.3	1	12	/	/	/
Cc1cs/c(=N/C(=S)Nc2ccccc2)n1C	10	178*	94	4*	-87	133	204*	133	107
